Experimental data from ChEMBL document CHEMBL5154815, “A Series of Substituted Bis-Aminotriazines Are Activators of the Natriuretic Peptide Receptor C” (J Med Chem, 2022).
Activity calls are given as the source filed them. No cut-off for these calls is given here. Where a SMILES comes first, the peptide text is derived from it.

Tests used:
[1] = target: T1, Atrial natriuretic peptide receptor 3 (Homo sapiens, UniProt P17342); assay: Binding affinity to CM5 sensor chip immobilized human NPR-C (27 to 541 residues) assessed as dissociation constant by surface plasmon resonance analysis
T1 sequence (P17342 whole entry): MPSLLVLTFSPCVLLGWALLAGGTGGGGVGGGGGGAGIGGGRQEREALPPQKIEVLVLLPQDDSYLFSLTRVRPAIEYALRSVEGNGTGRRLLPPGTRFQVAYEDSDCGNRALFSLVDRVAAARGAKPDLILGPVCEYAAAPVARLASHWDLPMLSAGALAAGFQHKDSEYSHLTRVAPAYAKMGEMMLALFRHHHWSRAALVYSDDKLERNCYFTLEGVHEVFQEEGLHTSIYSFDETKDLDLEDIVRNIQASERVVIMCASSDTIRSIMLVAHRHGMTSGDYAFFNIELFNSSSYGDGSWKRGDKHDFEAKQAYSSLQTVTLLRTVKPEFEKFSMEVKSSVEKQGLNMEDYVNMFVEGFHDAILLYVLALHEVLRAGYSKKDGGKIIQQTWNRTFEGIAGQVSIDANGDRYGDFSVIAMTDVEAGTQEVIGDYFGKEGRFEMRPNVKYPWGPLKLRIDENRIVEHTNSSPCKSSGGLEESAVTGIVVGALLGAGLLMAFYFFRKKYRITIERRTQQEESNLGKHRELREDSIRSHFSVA

[2] = target: T2, Atrial natriuretic peptide receptor 3 (Homo sapiens) (UniProt P17342); assay: Agonist activity at NPRC in human Hela cells assessed as decrease in forskolin-induced cAMP level at 100 uM relative to control; format: cell-based; parameters: scale not given: the % may be the effect or the level left
T2 sequence (whole entry): T1 sequence (P17342 whole entry)

[3] = target: T1, Atrial natriuretic peptide receptor 3; assay: Displacement of Flu-P19 probe from human NPR-C (27 to 541 residues) by fluorescence polarization analysis
Outline: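 Competition fluorescence polarization used NPR-C extracellular domain protein (20 nM final) and Flu-P19 probe (150 pM final) in PBS-P with 1% DMSO. Ligand ranged 600–0.274 μM, and samples were assembled on ice. Read-out was at ex 485/em 520 nm, normalized to buffer+probe and protein+probe controls and blanked with buffer alone. EC50 came from curve fitting.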

[4] = target: T3, Atrial natriuretic peptide receptor 3 (Rattus norvegicus, UniProt P41740); assay: Agonist activity at NPRC in rat aorta assessed as vasorelaxation by Organ bath assay; format: tissue-based
T3 sequence (P41740 whole entry): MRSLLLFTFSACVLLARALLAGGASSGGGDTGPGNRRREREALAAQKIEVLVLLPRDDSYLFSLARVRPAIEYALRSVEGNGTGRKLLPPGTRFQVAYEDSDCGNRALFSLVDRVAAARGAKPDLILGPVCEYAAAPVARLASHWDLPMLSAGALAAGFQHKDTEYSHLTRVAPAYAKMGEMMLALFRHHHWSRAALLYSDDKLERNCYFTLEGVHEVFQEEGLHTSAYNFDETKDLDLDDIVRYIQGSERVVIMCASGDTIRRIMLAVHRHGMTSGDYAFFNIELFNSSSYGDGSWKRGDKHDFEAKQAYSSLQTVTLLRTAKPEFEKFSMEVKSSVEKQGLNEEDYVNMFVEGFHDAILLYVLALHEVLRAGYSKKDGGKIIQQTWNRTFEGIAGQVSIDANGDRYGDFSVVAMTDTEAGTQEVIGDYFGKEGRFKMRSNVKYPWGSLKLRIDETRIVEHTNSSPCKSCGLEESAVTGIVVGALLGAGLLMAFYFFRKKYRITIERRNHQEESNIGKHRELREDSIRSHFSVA

[5] = target: T3, Atrial natriuretic peptide receptor 3; assay: Agonist activity at NPRC in rat small mesenteric arteries assessed as vasorelaxation preincubated with M372049 for 15 mins followed by compound treatment by Organ bath assay; format: tissue-based, Artery
[6] = Stability of compound in pooled human plasma assessed as half life measured upto 120 mins by LC/MS/MS analysis; conditions: 2 h
[7] = target: T4, Atrial natriuretic peptide receptor 3 (Mus musculus, UniProt P70180); assay: Agonist activity at NPRC in wild type mouse mesenteric arteries assessed as vasorelaxation by Organ bath assay; format: tissue-based, Artery
T4 sequence (P70180 whole entry): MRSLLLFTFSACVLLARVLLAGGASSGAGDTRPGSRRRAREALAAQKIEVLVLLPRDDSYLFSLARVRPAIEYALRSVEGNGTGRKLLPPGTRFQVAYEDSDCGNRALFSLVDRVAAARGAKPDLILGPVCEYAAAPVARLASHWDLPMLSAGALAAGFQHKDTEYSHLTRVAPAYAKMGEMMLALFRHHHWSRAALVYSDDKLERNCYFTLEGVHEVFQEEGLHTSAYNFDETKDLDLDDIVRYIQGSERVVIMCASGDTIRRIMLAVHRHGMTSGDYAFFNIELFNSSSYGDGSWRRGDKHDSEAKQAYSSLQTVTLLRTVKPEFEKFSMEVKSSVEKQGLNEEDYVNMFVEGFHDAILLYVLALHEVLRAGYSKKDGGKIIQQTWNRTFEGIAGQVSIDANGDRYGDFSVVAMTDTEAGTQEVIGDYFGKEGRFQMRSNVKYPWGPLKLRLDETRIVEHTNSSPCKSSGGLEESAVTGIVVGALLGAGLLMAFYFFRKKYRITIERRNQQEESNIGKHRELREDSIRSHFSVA

[8] = rat, hepatocytes, 20 min, 1 µM
[9] = Protein binding in human plasma by equilibrium dialysis assay
[10] = Stability in Sprague-Dawley rat hepatocytes assessed as clearance per […] at 1 uM after 20 mins by LC-MS/MS analysis; format: ADME, cell-based, Hepatocyte
[11] = target: T3, Atrial natriuretic peptide receptor 3; assay: Agonist activity at NPRC in rat small mesenteric arteries assessed as vasorelaxation by Organ bath assay; format: tissue-based, Artery
[12] = Solubility of compound in PBS at 10 mM after 3 hrs by UV analysis; conditions: buffer, 10000 µM
Cytochrome P450 2C9 = Cytochrome P450 2C9 (Homo sapiens, UniProt P11712); assay: Inhibition of CYP2C9 in human liver microsomes using diclofenac as substrate preincubated for 10 mins followed by NADPH addition and measured after 10 mins by LC/MS/MS analysis
Cytochrome P450 2C19 = Cytochrome P450 2C19 (Homo sapiens, UniProt P33261); assay: Inhibition of CYP2C19 in human liver microsomes using S-mephenytoin as substrate preincubated for 10 mins followed by NADPH addition and measured after 20 mins by LC/MS/MS analysis
[13] = target: T4, Atrial natriuretic peptide receptor 3; assay: Agonist activity at NPRC in knock out mouse mesenteric arteries assessed as vasorelaxation by Organ bath assay; format: tissue-based, Artery
[14] = target: T2, Atrial natriuretic peptide receptor 3 (Homo sapiens); assay: Binding affinity to CM5 sensor chip immobilized human NPR-C (27 to 541 residues) assessed as maximum response by surface plasmon resonance analysis relative to control
Outline: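 SPR on CM5-immobilized NPR-C (27–541) in PBS-P with 1% DMSO, double-referenced. Observed Rmax was expressed as a percentage of theoretical Rmax. Theoretical Rmax was calculated from immobilized protein response, analyte and ligand molecular weights, and binding stoichiometry.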

[15] = target: T2, Atrial natriuretic peptide receptor 3 (Homo sapiens); assay: Agonist activity at NPRC in human HeLa cells assessed as decrease in forskolin-induced cAMP level at 100 nM; format: cell-based; conditions: filed as agonist

Sequence of Cytochrome P450 2C19 (P33261 whole entry): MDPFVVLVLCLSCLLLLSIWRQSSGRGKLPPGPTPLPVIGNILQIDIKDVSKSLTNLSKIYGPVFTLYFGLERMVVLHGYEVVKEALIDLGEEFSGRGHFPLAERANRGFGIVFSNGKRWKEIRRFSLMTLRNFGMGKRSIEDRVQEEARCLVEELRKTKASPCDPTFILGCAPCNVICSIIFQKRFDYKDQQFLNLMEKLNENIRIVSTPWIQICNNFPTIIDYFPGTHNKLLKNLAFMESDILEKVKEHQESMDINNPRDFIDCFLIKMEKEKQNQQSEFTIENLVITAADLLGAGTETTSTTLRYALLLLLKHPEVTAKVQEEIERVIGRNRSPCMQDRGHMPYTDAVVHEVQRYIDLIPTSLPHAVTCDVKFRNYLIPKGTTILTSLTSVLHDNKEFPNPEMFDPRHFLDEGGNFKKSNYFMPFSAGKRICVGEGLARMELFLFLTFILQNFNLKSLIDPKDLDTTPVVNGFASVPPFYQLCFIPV
Sequence of Cytochrome P450 2C9 (P11712 whole entry): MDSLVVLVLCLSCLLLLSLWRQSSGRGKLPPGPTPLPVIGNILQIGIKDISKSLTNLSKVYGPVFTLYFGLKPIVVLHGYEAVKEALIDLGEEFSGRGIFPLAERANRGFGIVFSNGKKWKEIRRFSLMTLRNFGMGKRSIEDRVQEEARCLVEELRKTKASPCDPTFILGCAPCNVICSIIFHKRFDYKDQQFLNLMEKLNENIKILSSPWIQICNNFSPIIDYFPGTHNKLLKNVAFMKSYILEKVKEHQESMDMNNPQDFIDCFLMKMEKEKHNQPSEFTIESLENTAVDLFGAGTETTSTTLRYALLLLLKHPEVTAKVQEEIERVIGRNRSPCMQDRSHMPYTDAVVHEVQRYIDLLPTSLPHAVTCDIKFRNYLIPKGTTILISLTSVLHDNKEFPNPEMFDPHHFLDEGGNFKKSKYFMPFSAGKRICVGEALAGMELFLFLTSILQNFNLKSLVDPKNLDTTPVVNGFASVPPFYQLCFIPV

Structure (SMILES): CC(=O)Nc1ccc(Nc2ncnc(N[C@@H](CC(C)C)C(=O)OC(C)(C)C)n2)cc1
- Kd [1]: 30.8 µM
- Activity [2]: 20.6%

Structure (SMILES): CCCCS(=O)(=O)Nc1ccc(Nc2ncnc(N[C@@H](CC(C)C)C(=O)OC(C)(C)C)n2)cc1
- Kd [1]: 45.1 µM

Structure (SMILES): CC(=O)Nc1ccc(Nc2nc(Cl)nc(N[C@@H](CC(C)C)C(=O)OC(C)(C)C)n2)cc1
- Kd [1]: 36.9 µM

Structure (SMILES): CC(=O)Nc1ccc(Nc2ncnc(N[C@H](C(=O)OC(C)(C)C)C3CCCCC3)n2)cc1
- Kd [1]: 28 µM
- EC50 [3]: 327 µM
- EC50 [4]: 6.24 µM

Structure (SMILES): CC(=O)Nc1ccc(Nc2ncnc(N[C@@H](Cc3ccccc3)C(=O)OC(C)(C)C)n2)cc1
- Kd [1]: 31.3 µM
- EC50 [3]: 32 µM
- Activity [2]: 9.16%

Structure (SMILES): CC(=O)Nc1ccc(Nc2ncnc(N[C@@H](Cc3ccccc3)C(=O)O)n2)cc1
- EC50 [3]: 60 µM

Structure (SMILES): COC(=O)[C@H](CC(C)C)Nc1nc(Cl)nc(N[C@H]2CC[C@H](Nc3nc(Cl)nc(N[C@@H](CC(C)C)C(=O)OC)n3)CC2)n1
- EC50 [5]: 0.47 µM
- t1/2 [6]: > 1 h
- Kd [1]: 95.7 µM
- EC50 [7]: 1.16 µM
- t1/2 [8]: > 3.613 h
- PPB [9]: 99.5%
- CLH [10]: < 0.64 µL/min
- Activity [2]: 31.4%
- EC50 [11]: 0.97 µM
- solubility [12]: > 122.52 mg/mL
- IC50 (Cytochrome P450 2C9): 4.96 µM
- EC50 [4]: 1.43 µM
- IC50 (Cytochrome P450 2C19): 37.8 µM
- EC50 [13]: 2.64 µM

Structure (SMILES): CC(=O)Nc1ccc(Nc2ncnc(N[C@@H](CCc3ccccc3)C(=O)OC(C)(C)C)n2)cc1
- Kd [1]: 23.8 µM
- EC50 [4]: 3.76 µM

Structure (SMILES): CC(=O)Nc1ccc(Nc2ncnc(N[C@@H](Cc3ccc(O)cc3)C(=O)OC(C)(C)C)n2)cc1
- Rmax [14]: < 20%

Structure (SMILES): CC(=O)Nc1ccc(Nc2ncnc(N[C@H](C(=O)OC(C)(C)C)C(C)(C)C)n2)cc1
- Kd [1]: 201 µM

Structure (SMILES): CC(=O)Nc1ccc(Nc2ncnc(N[C@H](CC(C)C)C(=O)OC(C)(C)C)n2)cc1
- Rmax [14]: < 20%

Structure (SMILES): CC(C)C[C@H](Nc1nc(Cl)nc(Nc2ccc(NS(=O)(=O)c3ccccc3)cc2)n1)C(=O)OC(C)(C)C
- Kd [1]: 99 µM

Structure (SMILES): CC(=O)Nc1ccc(Nc2ncnc(N[C@H](C(=O)OC(C)(C)C)C(C)C)n2)cc1
- Kd [1]: 79 µM

Structure (SMILES): CC(=O)Nc1ccc(Nc2ncnc(NC(C)(C)C(=O)OC(C)(C)C)n2)cc1
- Rmax [14]: < 20%

Structure (SMILES): CC(=O)Nc1ccc(Nc2ncnc(N[C@H](COC(C)(C)C)CC(C)C)n2)cc1
- Kd [1]: 42.2 µM

Structure (SMILES): CC(=O)Nc1ccc(Nc2ncnc(N[C@@H](CC(C)C)C(=O)OC3CCCC3)n2)cc1
- Kd [1]: 25 µM

Structure (SMILES): CC(=O)Nc1ccc(Nc2ncnc(NCC(=O)OC(C)(C)C)n2)cc1
- Kd [1]: 832 µM

Structure (SMILES): CCCCS(=O)(=O)Nc1ccc(Nc2nc(Cl)nc(N[C@@H](CC(C)C)C(=O)OC(C)(C)C)n2)cc1
- Kd [1]: 25.7 µM

Structure (SMILES): CC[C@H](C)[C@H](NC(=O)[C@H](CCCNC(=N)N)NC(=O)[C@H](CC(=O)O)NC(=O)[C@H](CCSC)NC(=O)[C@H](CCCNC(=N)N)NC(=O)CNC(=O)CNC(=O)[C@H](Cc1ccccc1)NC(=O)[C@H](CS)NC(=O)[C@H](CO)NC(=O)[C@H](CO)NC(=O)[C@@H](N)CCCNC(=N)N)C(=O)NCC(=O)N[C@@H](C)C(=O)N[C@@H](CS)C(=O)N[C@@H](CC(N)=O)C(=O)O (H-RSSCFGGRMDRIGACN-OH)
- Activity [15]: Active

Structure (SMILES): CC(=O)Nc1ccc(Nc2ncnc(N[C@@H](Cc3ccc(F)cc3)C(=O)OC(C)(C)C)n2)cc1
- Kd [1]: 23.7 µM
- EC50 [4]: 4.43 µM

Structure (SMILES): CC(=O)Nc1ccc(Nc2ncnc(N[C@@H](CC(C)C)C(=O)OC(C)C)n2)cc1
- Kd [1]: 84.4 µM

Structure (SMILES): CC(=O)Nc1ccc(Nc2ncnc(N[C@@H](C)C(=O)OC(C)(C)C)n2)cc1
- Rmax [14]: < 20%
- EC50 [11]: 3.45 µM
- EC50 [4]: 78.1 µM
